The values below come from the RNAGym collection of RNA variant scans (doi:10.1038/nmeth.2970).

Sequences and labels used below:
B1: NELF-E aptamer (parent)
chain: CCCAACGACUGCCGAGCGAGAUUACGCUUGAGCGCCCCACUGAGGAUGCCCACGGGCGAUUGGGGCACGG

The variants in this data set derive from B1. The data set is described as follows: HiTS-RAP. Particulars: with NELF-E (Drosophila). In a few lines:
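Kd came from weighted Hill fits to the first binding curve, with intensities normalised to sequencing intensity and averaged per sequence, keeping only fits whose variance was below 1,000,000. That curve was imaged on an Illumina GAIIx flowcell, where sequenced aptamer DNA templates with a T7 promoter and ter site had been transcribed in situ by T7 RNA polymerase and halted by GST-Tus (30 minutes, 37°C). Before each image, clusters equilibrated for 30 minutes at room temperature with NELF-E-mOrange at 0.064 to 1000 nM in HEPES binding buffer.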
By Kd is commonly meant a measure of binding affinity in units of concentration. Take CCCAACGACUGCCGAGCGAGAUUACGCUUGAGCGCCCCACUGAGGAUGCCCACAAGCGAUUGGGGCACGG [G54A G55A]: the Kd was determined as 26.2 nM.

For the variant CCCAACGACUGCCGAGCGAGAUUACGCUUGAGCGCCCCACUGAGGAUGCCCACAGGCGAUUGGGGUACGG [G54A C66U], the Kd is 16.9 nM.

With CCCAACGACUGCCGAGCGAGAUUACGCUUGAGCGCCCCACUGAGGAUGCCCACGGACGAUUGGGGCACGG [G56A], the dissociation constant (Kd) was 10.3 nM.

Turning to CCCAACGACUGCCGAGCGAGAUUACGCUUGAGCGCCCCACUGAGGAUGCCCACGGUCGAUUGGGGCACGG [G56U], the dissociation constant Kd was 5.3 nM.

In the case of CCCAACGACUGCCGAGCGAGAUUACGCUUGAGCGCCCCACUGAGGAUGCCCACGGCCGAUUGGGGCACGG [G56C], the dissociation constant Kd was determined as 37.4 nM.

On to CCCAACGACUGCCGAGCGAGAUUACGCUUGAGCGCCCCACUGAGGAUGCCCACAGGCGGUUGGGGCACGG [G54A A59G], for which the Kd stood at 73.6 nM.

For CCCAACGACUGCCGAGCGAGAUUACGCUUGAGCGCCCCACUGAGGAUGCCUACGGGCGAUUGGGGUACGG [C51U C66U], the Kd was 7.21 nM.

In the case of CCCAACGACUGCCGAGCGAGAUUACGCUUGAGCGCCCCACUGAGGAUGCCAACGGGCGAUUGGGGCACGG [C51A], the Kd turned out to be 8.65 nM.

As for CCCAACGACUGCCGAGCGAGAUUACGCUUGAGCGCCCCACUGAGGAUGCCUACGGGCGAUUGGGGCACGG [C51U], the dissociation constant (Kd) is 6.66 nM.

On to CCCAACGACUGCCGAGCGAGAUUACGCUUGAGCGCCCCACUGAGGAUGCCGACGGGCGAUUGGGGCACGG [C51G], for which the Kd was found to be 4.48 nM.

For CCCAACGACUGCCGAGCGAGAUUACGCUUGAGCGCCCCACUGAGGAGGCCCACGGGCGAUUGGGGCACGG [U47G], the dissociation constant (Kd) is 6.05 nM.

Consider CCCAACGACUGCCGAGCGAGAUUACGCUUGAGCGCCCCACUGAGGACGCCCACGGGCGAUUGGGGCACGG [U47C], for which the equilibrium dissociation constant (Kd) turned out to be 9.59 nM.

Consider CCCAACGACUGCCGAGCGAGAUUACGCUUGAGCGCCCCACUGAGGAAGCCCACGGGCGAUUGGGGCACGG [U47A], for which the equilibrium dissociation constant (Kd) was 10.2 nM.

Take CCCAACGACUGCCGAGCGAGAUUACGCUUGAGCGCCCCACUGAGGAUGCCCACGAGCGAUUGGGGCUCGG [G55A A67U]: the Kd was found to be 11.2 nM.

With CCCAACGACUGCCGAGCGAGAUUACGCUUGAGCGCCCCACUGAGGAUGCCCUCGGGCGAUAGGGGCACGG [A52U U61A], the Kd was found to be 90.9 nM.

For the variant CCCAACGACUGCCGAGCGAGAUUACGCUUGAGCGCCCCACUGAGGAUGCCCACGAGCGAUUGGGGCACGG [G55A], the dissociation constant (Kd) was found to be 7.36 nM.

CCCAACGACUGCCGAGCGAGAUUACGCUUGAGCGCCCCACUGAGGAUGCCCACGCGCGAUUGGGGCACGG [G55C]: the Kd stood at 7.14 nM.

Regarding CCCAACGACUGCCGAGCGAGAUUACGCUUGAGCGCCCCACUGAGGAUGCCCACGUGCGAUUGGGGCACGG [G55U], the equilibrium dissociation constant (Kd) was 6.36 nM.

Take CCCAACGACUGCCGAGCGAGAUUACGCUUGAGCGCCCCACUGAGCAUGCCCACGGGCGAUUGGGGCACGG [G45C]: the equilibrium dissociation constant (Kd) was found to be 39.5 nM.

For CCCAACGACUGCCGAGCGAGAUUACGCUUGAGCGCCCCACUGAGAAUGCCCACGGGCGAUUGGGGCACGG [G45A], the Kd amounted to 47.8 nM.

Consider CCCAACGACUGCCGAGCGAGAUUACGCUUGAGCGCCCCACUGAGUAUGCCCACGGGCGAUUGGGGCACGG [G45U], for which the Kd was determined as 6.76 nM.

Consider CCCAACGACUGCCGAGCGAGAUUACGCUUGAGCGCCCCACUGAGGAUGCCCUCGGGCGAUUGGGGCACGG [A52U], for which the equilibrium dissociation constant (Kd) amounted to 15.4 nM.

Consider CCCAACGACUGCCGAGCGAGAUUACGCUUGAGCGCCCCACUGAGGAUGCCCGCGGGCGAUUGGGGCACGG [A52G], for which the Kd was 4.24 nM.

In the case of CCCAACGACUGCCGAGCGAGAUUACGCUUGAGCGCCCCACUGAGGAUGCCCCCGGGCGAUUGGGGCACGG [A52C], the dissociation constant Kd came out at 5.64 nM.

Turning to CCCAACGACUGCCGAGCGAGAUUACGCUUGAGCGCCCCACUGAGGAUGCCCACGGGCGGUUGGAGCACGG [A59G G64A], the dissociation constant Kd was determined as 44.7 nM.

With CCCAACGACUGCCGAGCGAGAUUACGCUUGAGCGCCCCACUGAGGAUGCCCACGGGUGAUUGGGGCACGG [C57U], the Kd was found to be 5.5 nM.

Turning to CCCAACGACUGCCGAGCGAGAUUACGCUUGAGCGCCCCACUGAGGAUGCCCACGGGAGAUUGGGGCACGG [C57A], the dissociation constant (Kd) was 13.9 nM.

Regarding CCCAACGACUGCCGAGCGAGAUUACGCUUGAGCGCCCCACUGAGGAUGCCCACGGGGGAUUGGGGCACGG [C57G], the dissociation constant (Kd) was found to be 6.36 nM.

On to CCCAACGACUGCCGAGCGAGAUUACGCUUGAGCGCCCCACUGAGGAUGCCCAUGGGCGAUUGGAGCACGG [C53U G64A], for which the Kd came out at 4.84 nM.

Consider CCCAACGACUGCCGAGCGAGAUUACGCUUGAGCGCCCCACUGAGUGUGCCCACGGGCGAUUGGGGCACGG [G45U A46G], for which the Kd was 5.32 nM.

With CCCAACGACUGCCGAGCGAGAUUACGCUUGAGCGCCCCACUGAGGUGGCCCACGGGCGAUUGGGGCACGG [A46U U47G], the dissociation constant Kd came out at 5.55 nM.

Regarding CCCAACGACUGCCGAGCGAGAUUACGCUUGAGCGCCCCACUGAGGAAGCCCACAGGCGAUUGGGGCACGG [U47A G54A], the Kd amounted to 15.1 nM.

Turning to CCCAACGACUGCCGAGCGAGAUUACGCUUGAGCGCCCCACUGAGGAUGCCCACGAGCGAUUGGGUCACGG [G55A G65U], the Kd is 6.71 nM.

With CCCAACGACUGCCGAGCGAGAUUACGCUUGAGCGCCCCACUGAGGAUGCCCACGGGCUGUUGGGGCACGG [G58U A59G], the Kd stood at 5.09 nM.

Turning to CCCAACGACUGCCGAGCGAGAUUACGCUUGAGCGCCCCACUGAGGGUGCCCACGGGCGAUUGGGGCGCGG [A46G A67G], the dissociation constant (Kd) is 36.2 nM.

Consider CCCAACGACUGCCGAGCGAGAUUACGCUUGAGCGCCCCACUGAUGAUGCCCACGGGCGAUUGGGGCACGG [G44U], for which the dissociation constant (Kd) came out at 7.32 nM.

Regarding CCCAACGACUGCCGAGCGAGAUUACGCUUGAGCGCCCCACUGACGAUGCCCACGGGCGAUUGGGGCACGG [G44C], the Kd was 27.5 nM.

On to CCCAACGACUGCCGAGCGAGAUUACGCUUGAGCGCCCCACUGAGGAUGCCCACUGUCGAUUGGGGCACGG [G54U G56U], for which the Kd turned out to be 5.48 nM.
